# Source: PubChem
# In the library only some 2.6% were active in any assay of this set; here they are far more common.
# PG9 binder = PG9 antibody binding by small molecule; TR-FRET gp120-PG9 antibody binding; inhibition, % at 6.7 µM; actives 0.43% (n = 360,000); AID 624416; in the data active = inhibition above about 8.5%
# rCAG RNA binder = molecules binding r(CAG) RNA repeats. r(CAG) RNA repeat, TO-PRO-1 dye displacement fluorescence. inhibition, % at 3 µM. actives 1.3% (n = 370,000);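 active = inhibition above the plate cutoff, the mean of all test compounds on that plate plus 3 SD, cut at about 35% in these data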;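 also: 0% = DMSO alone and 100% = 100 µM mitoxantrone as full dye displacement; higher means more dye released from RNA so lower well fluorescence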
# NR1D1 modulator = modulators of human Rev-erb alpha DNA binding; P20393; Rev-erbα–FITC-DNA binding, fluorescence polarization, 90 min; activity, % at 10 µM; actives 0.79% (n = 370,000); AID 1259318;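 active = activity above about 14%, limit read from the data; passing the limit was not always enough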;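 also: 0% = DMSO wells with 35 nM protein and 100% = DMSO wells with 750 nM protein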
# Target sequence (P20393 whole entry, looked up): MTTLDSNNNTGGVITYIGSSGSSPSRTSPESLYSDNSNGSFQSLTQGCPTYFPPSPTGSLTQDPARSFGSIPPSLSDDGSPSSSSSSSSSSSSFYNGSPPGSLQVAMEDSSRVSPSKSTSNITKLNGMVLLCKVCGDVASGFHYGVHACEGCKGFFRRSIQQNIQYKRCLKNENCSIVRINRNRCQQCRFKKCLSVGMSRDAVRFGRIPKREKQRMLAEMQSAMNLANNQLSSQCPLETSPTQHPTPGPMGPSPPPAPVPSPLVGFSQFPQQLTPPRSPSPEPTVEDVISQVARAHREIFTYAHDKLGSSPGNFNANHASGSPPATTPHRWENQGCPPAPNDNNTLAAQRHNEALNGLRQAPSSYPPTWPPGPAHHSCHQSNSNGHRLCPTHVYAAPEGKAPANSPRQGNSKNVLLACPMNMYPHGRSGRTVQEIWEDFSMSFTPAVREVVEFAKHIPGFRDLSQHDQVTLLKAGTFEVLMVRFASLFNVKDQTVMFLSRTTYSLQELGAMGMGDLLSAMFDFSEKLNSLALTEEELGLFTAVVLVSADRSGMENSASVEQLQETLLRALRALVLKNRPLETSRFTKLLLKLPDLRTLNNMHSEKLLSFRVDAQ
# NR2E3 ag-1 = activates human photoreceptor nuclear receptor NR2E3 | Q9Y5X4 | GST-NR2E3/biotin-RetCOR TR-FRET, 1536-well | inhibition of corepressor binding, % at 4.78 µM | actives 0.12% (n = 320,000);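 active = percent inhibition above the cutoff of mean plus 3 SD of all tested compounds, set per screening campaign, cut at about 20% in these data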;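 also: 0% = DMSO wells and 100% = biotin wells as full block of FRET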
#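 Test system: GST-NR2E3 and biotin-RetCOR proteins | Quantity: 1.35 nM GST-tagged NR2E3 final | Medium: Tris pH 7.5 | Also added: 7 nM biotin-RetCOR | Dosing: Compound at 4.8 µM, single dose | Timing: 5 h at 4 °C | Detection: Time-resolved FRET | Read-out basis: Percent inhibition | Benchmarks: Biotin wells as high control, 0.6% DMSO wells as low control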
# NR2E3 ag-2 = agonists of human NR2E3 nuclear receptor; Q9Y5X4; CHO-S Gal4-NCOR/VP16-NR2E3 two-hybrid, luciferase; inhibition of corepressor binding, % at 3.98 µM; actives 0.35% (n = 360,000); AID 602229;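 active = inhibition above the mean of all tested compounds plus 3 SD, cut at about 70% in these data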;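 also: 0% = DMSO with NR2E3 transfected cells and 100% = cells lacking NR2E3 construct; higher means lower luciferase signal from less NR2E3 corepressor binding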
# rCAG bind conf = r(CAG) RNA repeat binding, confirmation; TO-PRO-1 dye displacement fluorescence; actives 70% (n = 4,300); inhibition, % at 3 µM; shares compounds with rCAG RNA binder;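 active = inhibition above a per-plate cutoff, the mean inhibition of sample wells plus 3 SD, cut at about 35% in these data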;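 also: loss of TO-PRO-1 fluorescence as compound displaces dye from 1x1 AA loop RNA; 0% = DMSO only wells and 100% = 100 µM mitoxantrone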
# DNA CAG counter = counter-screen for rCAG RNA binders: DNA CAG dye complex inhibitors. shares compounds with rCAG RNA binder. inhibition, % at 3 µM. AID 652068. d(CAG) DNA oligo TO-PRO-1 dye displacement, fluorescence. actives 94% (n = 4,300);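 active = inhibition above its plate's cutoff, the mean test-well inhibition plus 3 SD, cut at about 4.8% in these data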;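 also: 0% = DNA dye mix with DMSO and 100% = 100 µM mitoxantrone; hits displace the dye from DNA and so lower well fluorescence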
# dCAG dye DR = counter-screen for rCAG binders: inhibitors of DNA CAG TO-PRO-1 complex | actives 20% (n = 250) | IC50, µM | shares compounds with rCAG RNA binder | DNA CAG/GTC duplex TO-PRO-1 dye displacement fluorescence; in the data active = IC50 below about 10 µM
# Starred values were filed as active, the others as inactive; i = inactive; x = not tested or not shown.
SMILES,PG9 binder,rCAG RNA binder,NR1D1 modulator,NR2E3 ag-1,NR2E3 ag-2,rCAG bind conf,DNA CAG counter,others
CC(C)Cn1c(N)c(C(=O)CSc2n[nH]c(N)n2)c(=O)n(C)c1=O,-1.8,0.2,11.5,0.4,-18.1,x,x,
Cc1ccc(-c2nc3c(Cl)cc(Cl)cc3c(=O)n2O)cc1,2.3,57.8*,-4.7,3.2,-10.6,14.4,3.0,
CC(=O)Nc1sc(C)c(C)c1C(=O)OCC(=O)Nc1ccccc1,-2.8,-0.2,-1.8,4.2,-38.0,x,x,
C/C(=N\NC(=O)c1cc2ccccc2cc1O)c1ccc(C)o1,-2.5,43.0*,8.1,-2.9,-20.2,11.8,6.5*,
CCCOc1ccc(C(=O)NNC(=S)NC(=O)c2cccs2)cc1,-0.9,41.1*,-4.7,0.7,24.4,35.4*,10.7*,
Cc1cc(NC(=S)N(Cc2ccc(Br)cc2)Cc2ccc(C(=O)O)cc2)ccc1Cl,-2.2,75.1*,-8.8,-0.4,-9.3,82.1*,48.2*,
C[C@H]1[C@@H](NC(=O)/C=C/c2ccccc2)CC[C@@]23CCCN2C(=O)CCC[C@@H]13,x,x,3.5,x,x,x,x,
CCc1nc2oc3ccccc3c(=O)c2cc1C(=O)OC,-2.5,2.0,-0.9,x,-61.5,x,x,
Cc1ccc(C(=O)N2CCCC2)cc1S(=O)(=O)Nc1ccccc1,-0.1,-0.6,-6.5,-2.3,-17.5,x,x,
Cc1ccc(S(=O)(=O)N2[C@@H](c3ccc(F)cc3)C(C(=O)O)=CC[C@H]2c2ccc(Cl)cc2)cc1,0.1,78.2*,-4.5,5.4,-20.6,69.3*,31.3*,
C=CCN(CC=C)Cc1cc(=O)oc2ccc3ccccc3c12,-0.8,5.9,-0.9,x,-32.1,x,x,
CCc1nnc(NS(=O)(=O)c2ccc(NC(=S)NC(=O)/C=C/c3ccc(F)cc3)cc2)s1,-2.3,85.3*,2.3,-1.7,-7.1,85.6*,59.5*,
COc1ccc(Br)cc1C(=O)Nc1ccc(C(=O)NCC(C)C)cc1,1.4,-3.3,-2.5,3.4,-9.2,x,x,
CC(C)CCNc1nc2ccccc2nc1NS(=O)(=O)c1cccs1,0.8,55.8*,-2.2,-2.3,15.2,33.1,5.5*,
C/C(=N\NC(=O)c1cc2ccccc2cc1O)c1cccs1,-3.5,49.6*,-5.4,-1.9,-189.8,8.6,3.5,
Nc1cc2c(cc1[N+](=O)[O-])-c1ccccc1C2=NO,-3.1,44.3*,10.6,x,-46.7,29.6,24.3*,
CC(C)C[C@H]1CNC(=S)N1C[C@H]1CCCN1C[C@H](Cc1ccc(O)cc1)N1C[C@H](CC(C)C)N(CCc2ccccc2)C1=S,-1.6,13.6,-8.9,x,-4.1,x,x,
COc1cc(/C=C/c2ccc3c(Br)cc(Br)c(O)c3n2)ccc1O,-2.6,39.5*,-1.7,-2.8,6.7,39.3*,19.5*,
Oc1c(N=NC(=S)Nc2ccccc2F)c2ccccc2n1Cc1ccccc1,-3.2,6.5,2.5,0.9,-23.3,x,x,
O=C(Nc1nnc(SCc2cccc3ccccc23)s1)C1COc2ccccc2O1 (stereo not given),-0.2,49.8*,4.5,0.3,-19.2,39.5*,8.2*,
CCc1noc(C)c1C(=O)N(CC)CC(=O)NCc1ccc(F)cc1,-1.8,0.1,-3.3,x,-1.3,x,x,
CCCN(CCC)S(=O)(=O)c1ccc(NS(=O)(=O)c2ccc(F)cc2)cc1,-3.1,45.9*,-1.4,-2.0,24.9,35.4*,8.4*,
CCN(CC)c1ccc(/C=C(/C#N)c2nc3ccc(C)cc3[nH]2)c(OC(C)C)c1,-2.5,-62.5,x,-4.0,-0.6,x,x,
Cc1ccc(C)c(NC(=O)CSc2nc3nc(-c4cccs4)cc(C(F)(F)F)c3c(=O)[nH]2)c1,2.9,57.8*,5.7,13.8,-6.6,82.9*,47.0*,
CCCCc1cc(=O)oc2cc(C)cc(OCC(=O)N[C@@H](CSCc3ccccc3)C(=O)O)c12,-1.0,39.4*,4.9,2.6,7.1,46.9*,12.3*,
SMILES,PG9 binder,rCAG RNA binder,NR1D1 modulator,NR2E3 ag-1,NR2E3 ag-2,rCAG bind conf,DNA CAG counter,others
COc1ccc(CNc2ncnc3cc(Cl)ccc23)cc1,-0.1,2.1,4.5,5.9,21.2,x,x,
CCCC[C@@H]1CC2=C(C(=O)OC(C)(C)O2)[C@@H](c2ccc(F)cc2)O1,-0.8,-1.6,8.4,x,-15.1,x,x,
C[C@@H](NCCCc1cccc(C(F)(F)F)c1)c1cccc2ccccc12,x,x,10.9,x,x,x,x,
O=C(NC1CCc2ccccc21)c1cc(COc2cncc(Cl)c2)on1 (stereo not given),-1.9,-1.0,6.2,-0.9,-44.5,x,x,
CC1CCN(c2nc(-c3ccccc3O)nc3ccccc23)CC1,2.6,-1.0,1.6,-3.9,-39.2,x,x,
Cc1ccsc1/C=C1\SC(=S)N(CC2CCCO2)C1=O (stereo not given),-0.9,35.9*,12.6,2.7,8.6,3.1,1.9,
COc1ccc2[nH]c3c4c(ccc3c2c1)C(=O)C=CC4=O,10.5*,43.5*,-2.8,x,-30.4,19.1,14.8*,
CC(C)NS(=O)(=O)c1ccc(NC(=O)C(C)OC(=O)CCC(=O)c2cccs2)cc1 (stereo not given),-0.4,2.7,2.4,0.1,-26.9,x,x,
CC(C)(C)NC(=O)C(c1ccccc1F)n1c(=O)c(-c2ccco2)nc2ccccc21 (stereo not given),-0.3,40.9*,-0.3,x,x,10.7,7.8*,
C[C@H](O)[C@@H]1C(=O)N2CCc3ccc(-c4ccccc4)cc3[C@@H]2C[C@@H]1N(C)C(=O)c1ccco1,-0.7,5.2,-2.8,x,11.8,x,x,
CCCCc1ccc(S(=O)(=O)NC(=O)C2(C)CCN2C(=O)C/C=C/c2ccccc2)cc1 (stereo not given),-2.1,57.5*,-7.5,x,-34.5,54.9*,17.9*,
COCCNc1nc(NCc2ccccc2OC)c2sccc2n1,-0.7,1.1,3.4,x,14.6,x,x,
Cc1cccc(C)c1NC(=O)C(c1ccccc1)n1c(-c2ccccc2)nc2ccccc21 (stereo not given),-0.5,4.6,0.9,x,x,x,x,
O=C(OC1CCOC1=O)c1cccc(S(=O)(=O)Nc2cccc(Cl)c2)c1 (stereo not given),-1.1,34.9*,-2.1,-1.9,-19.8,23.9,9.1*,
O=C(Nc1cc(C(=O)Nc2ccccc2C(=O)O)cc(C(=O)Nc2ccccc2C(=O)O)c1)c1ccccc1,-3.2,76.8*,-0.5,0.6,10.1,86.0*,60.9*,
O=C(Nc1ccc(S(=O)(=O)Nc2nccs2)cc1)c1cc(-c2ccccc2Cl)nc2ccccc12,-0.2,76.4*,13.5,1.1,-19.9,76.9*,40.5*,
